Measured values taken from ChEMBL document CHEMBL4627348, “Synthesis of (1,3,4-thiadiazol-2-yl)-acrylamide derivatives as potential antitumor agents against acute leukemia cells” (Bioorg Med Chem Lett, 2020).

system: not listed separately; test: (§1) Cytotoxicity against HEK293T cells assessed as growth inhibition at 20 uM after 48 hrs by CCK8 assay relative to control; type: cell-based, HEK-293T; conditions: human, HEK293T cells; read-out: GI
How it was run: (§2)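 Single-dose screen at 20 μM in RS4;11 (human ALL), HL-60 (human promyelocytic leukemia) and HEK293T (normal-cell model). Cells exposed 48 h, viability read by CCK-8, growth inhibition ratio expressed relative to control.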

Row | SMILES | inhibition at 48 h, 20 µM [%]
1 | N#C/C(=C\c1ccccc1OS(=O)(=O)c1ccc(OC(F)(F)F)cc1)C(=O)Nc1nnc(-c2cc3ccccc3[nH]2)s1 | 53
2 | COc1ccc(Cc2nnc(NC(=O)/C(C#N)=C/c3ccccc3OS(=O)(=O)c3ccc(Cl)cc3)s2)cc1 | 34
3 | N#C/C(=C\c1ccccc1OS(=O)(=O)c1ccc(C(F)(F)F)cc1)C(=O)Nc1nnc(-c2cccs2)s1 | 57
4 | CC(=O)Nc1ccc(S(=O)(=O)Oc2cccc(/C=C(\C#N)C(=O)Nc3nnc(-c4cccs4)s3)c2)cc1 | 20
5 | COc1ccc(S(=O)(=O)Oc2ccccc2/C=C(\C#N)C(=O)Nc2nnc(Cc3cccc(F)c3)s2)cc1 | 29
6 | N#C/C(=C\c1ccccc1OS(=O)(=O)c1ccc([N+](=O)[O-])cc1)C(=O)Nc1nnc(Cc2ccc(Cl)cc2)s1 | 19

system: HEK-293T; test: as §1; type: cell-based; conditions: human, hek-293t, 48 h, 20 µM; how it was run: as §2

Row | SMILES | growth inhibition (GI)
7 | N#C/C(=C\c1ccccc1OS(=O)(=O)c1ccc(F)cc1)C(=O)Nc1nnc(Cc2ccc(F)cc2)s1 | Non-Toxic
8 | COc1ccc(-c2nnc(NC(=O)/C(C#N)=C/c3cccc(OS(=O)(=O)c4ccc(C)cc4)c3)s2)cc1 | Non-Toxic
9 | N#C/C(=C\c1ccccc1OS(=O)(=O)c1ccc([N+](=O)[O-])cc1)C(=O)Nc1nnc(Cc2ccccc2)s1 | Non-Toxic
10 | N#C/C(=C\c1ccccc1OS(=O)(=O)c1ccccc1[N+](=O)[O-])C(=O)Nc1nnc(Cc2cccc3ccccc23)s1 | Non-Toxic
11 | N#C/C(=C\c1ccccc1OS(=O)(=O)c1ccccc1[N+](=O)[O-])C(=O)Nc1nnc(Cc2cccc(F)c2)s1 | Non-Toxic
12 | COc1ccccc1-c1nnc(NC(=O)/C(C#N)=C/c2cccc(OS(=O)(=O)c3ccc(C)cc3)c2)s1 | Non-Toxic
13 | N#C/C(=C\c1ccccc1OS(=O)(=O)c1ccc([N+](=O)[O-])cc1)C(=O)Nc1nnc(Cc2cccc(F)c2)s1 | Non-Toxic

system: RS4-11; test: Antiproliferative activity against human RS4:11 cells assessed as growth inhibition after 48 hrs by CCK-8 assay; type: functional, cell-based; conditions: RS4-11, 48 h

Row | SMILES | IC50 [µM]
14 | N#C/C(=C\c1ccccc1OS(=O)(=O)c1ccc(OC(F)(F)F)cc1)C(=O)Nc1nnc(-c2cc3ccccc3[nH]2)s1 | > 20
15 | COc1ccc(Cc2nnc(NC(=O)/C(C#N)=C/c3ccccc3OS(=O)(=O)c3ccc(Cl)cc3)s2)cc1 | 4.02
16 | N#C/C(=C\c1ccccc1OS(=O)(=O)c1ccc(C(F)(F)F)cc1)C(=O)Nc1nnc(-c2cccs2)s1 | 10.5
17 | CC(=O)Nc1ccc(S(=O)(=O)Oc2cccc(/C=C(\C#N)C(=O)Nc3nnc(-c4cccs4)s3)c2)cc1 | > 20
18 | COc1ccc(S(=O)(=O)Oc2ccccc2/C=C(\C#N)C(=O)Nc2nnc(Cc3cccc(F)c3)s2)cc1 | 1.21

system: HL-60; test: Antiproliferative activity against human HL60 cells assessed as growth inhibition at 20 uM after 48 hrs by CCK-8 assay relative to control; type: functional; conditions: HL-60, 48 h, read-out: GI; how it was run: as §2

Row | SMILES | inhibition of growth at 20 µM [%]
19 | N#C/C(=C\c1ccccc1OS(=O)(=O)c1ccc(F)cc1)C(=O)Nc1nnc(Cc2ccc(F)cc2)s1 | 13
20 | COc1ccc(-c2nnc(NC(=O)/C(C#N)=C/c3cccc(OS(=O)(=O)c4ccc(C)cc4)c3)s2)cc1 | 73
21 | N#C/C(=C\c1ccccc1OS(=O)(=O)c1ccc([N+](=O)[O-])cc1)C(=O)Nc1nnc(Cc2ccccc2)s1 | 20
22 | N#C/C(=C\c1ccccc1OS(=O)(=O)c1ccccc1[N+](=O)[O-])C(=O)Nc1nnc(Cc2cccc3ccccc23)s1 | 23
23 | N#C/C(=C\c1ccccc1OS(=O)(=O)c1ccc(OC(F)(F)F)cc1)C(=O)Nc1nnc(-c2cc3ccccc3[nH]2)s1 | 59
24 | N#C/C(=C\c1ccccc1OS(=O)(=O)c1ccc(C(F)(F)F)cc1)C(=O)Nc1nnc(-c2cccs2)s1 | 55
25 | CC(=O)Nc1ccc(S(=O)(=O)Oc2cccc(/C=C(\C#N)C(=O)Nc3nnc(-c4cccs4)s3)c2)cc1 | 71
26 | COc1ccc(S(=O)(=O)Oc2ccccc2/C=C(\C#N)C(=O)Nc2nnc(Cc3cccc(F)c3)s2)cc1 | 100
27 | N#C/C(=C\c1ccccc1OS(=O)(=O)c1ccccc1[N+](=O)[O-])C(=O)Nc1nnc(Cc2cccc(F)c2)s1 | 23
28 | COc1ccccc1-c1nnc(NC(=O)/C(C#N)=C/c2cccc(OS(=O)(=O)c3ccc(C)cc3)c2)s1 | 73
29 | N#C/C(=C\c1ccccc1OS(=O)(=O)c1ccc([N+](=O)[O-])cc1)C(=O)Nc1nnc(Cc2ccc(Cl)cc2)s1 | 34
30 | N#C/C(=C\c1ccccc1OS(=O)(=O)c1ccc([N+](=O)[O-])cc1)C(=O)Nc1nnc(Cc2cccc(F)c2)s1 | 18

system: HL-60; test: Antiproliferative activity against human HL60 cells assessed as growth inhibition after 48 hrs by CCK-8 assay; type: functional, cell-based; conditions: HL-60, 48 h

Row | SMILES | IC50 [µM]
31 | N#C/C(=C\c1ccccc1OS(=O)(=O)c1ccc(OC(F)(F)F)cc1)C(=O)Nc1nnc(-c2cc3ccccc3[nH]2)s1 | 11.1
32 | N#C/C(=C\c1ccccc1OS(=O)(=O)c1ccc(C(F)(F)F)cc1)C(=O)Nc1nnc(-c2cccs2)s1 | 17.5
33 | CC(=O)Nc1ccc(S(=O)(=O)Oc2cccc(/C=C(\C#N)C(=O)Nc3nnc(-c4cccs4)s3)c2)cc1 | 7.94
34 | COc1ccc(S(=O)(=O)Oc2ccccc2/C=C(\C#N)C(=O)Nc2nnc(Cc3cccc(F)c3)s2)cc1 | 3.88

system: RS4-11; test: Antiproliferative activity against human RS4:11 cells assessed as growth inhibition at 20 uM after 48 hrs by CCK-8 assay relative to control; type: functional; conditions: RS4-11, 48 h, read-out: GI; how it was run: as §2

Row | SMILES | inhibition of growth at 20 µM [%]
35 | N#C/C(=C\c1ccccc1OS(=O)(=O)c1ccc(F)cc1)C(=O)Nc1nnc(Cc2ccc(F)cc2)s1 | 59
36 | COc1ccc(-c2nnc(NC(=O)/C(C#N)=C/c3cccc(OS(=O)(=O)c4ccc(C)cc4)c3)s2)cc1 | 79
37 | N#C/C(=C\c1ccccc1OS(=O)(=O)c1ccc([N+](=O)[O-])cc1)C(=O)Nc1nnc(Cc2ccccc2)s1 | 57
38 | N#C/C(=C\c1ccccc1OS(=O)(=O)c1ccccc1[N+](=O)[O-])C(=O)Nc1nnc(Cc2cccc3ccccc23)s1 | 66
39 | N#C/C(=C\c1ccccc1OS(=O)(=O)c1ccc(OC(F)(F)F)cc1)C(=O)Nc1nnc(-c2cc3ccccc3[nH]2)s1 | 26
40 | COc1ccc(Cc2nnc(NC(=O)/C(C#N)=C/c3ccccc3OS(=O)(=O)c3ccc(Cl)cc3)s2)cc1 | 79
41 | N#C/C(=C\c1ccccc1OS(=O)(=O)c1ccc(C(F)(F)F)cc1)C(=O)Nc1nnc(-c2cccs2)s1 | 58
42 | CC(=O)Nc1ccc(S(=O)(=O)Oc2cccc(/C=C(\C#N)C(=O)Nc3nnc(-c4cccs4)s3)c2)cc1 | 33
43 | COc1ccc(S(=O)(=O)Oc2ccccc2/C=C(\C#N)C(=O)Nc2nnc(Cc3cccc(F)c3)s2)cc1 | 74
44 | N#C/C(=C\c1ccccc1OS(=O)(=O)c1ccccc1[N+](=O)[O-])C(=O)Nc1nnc(Cc2cccc(F)c2)s1 | 68
45 | COc1ccccc1-c1nnc(NC(=O)/C(C#N)=C/c2cccc(OS(=O)(=O)c3ccc(C)cc3)c2)s1 | 41
46 | N#C/C(=C\c1ccccc1OS(=O)(=O)c1ccc([N+](=O)[O-])cc1)C(=O)Nc1nnc(Cc2ccc(Cl)cc2)s1 | 66
47 | N#C/C(=C\c1ccccc1OS(=O)(=O)c1ccc([N+](=O)[O-])cc1)C(=O)Nc1nnc(Cc2cccc(F)c2)s1 | 65

system: HEK-293T; test: Cytotoxicity against human HEK293T cells assessed as growth inhibition after 48 hrs by CCK8 assay; type: cell-based; conditions: not given

Row | SMILES | IC50 [µM]
48 | N#C/C(=C\c1ccccc1OS(=O)(=O)c1ccc(OC(F)(F)F)cc1)C(=O)Nc1nnc(-c2cc3ccccc3[nH]2)s1 | 14.4
49 | COc1ccc(Cc2nnc(NC(=O)/C(C#N)=C/c3ccccc3OS(=O)(=O)c3ccc(Cl)cc3)s2)cc1 | > 50
50 | N#C/C(=C\c1ccccc1OS(=O)(=O)c1ccc(C(F)(F)F)cc1)C(=O)Nc1nnc(-c2cccs2)s1 | 12.3
51 | CC(=O)Nc1ccc(S(=O)(=O)Oc2cccc(/C=C(\C#N)C(=O)Nc3nnc(-c4cccs4)s3)c2)cc1 | > 20
52 | COc1ccc(S(=O)(=O)Oc2ccccc2/C=C(\C#N)C(=O)Nc2nnc(Cc3cccc(F)c3)s2)cc1 | > 50
